# Published values pooled from the literature.
# Each line is one published result; the experiments were not run side by side.
# Target: Acetylcholinesterase (ACHE, Homo sapiens, UniProt P22303)
# Mode: inhibitor
SMILES,observed,technique,IC50
COc1cccc(C=NNC(=O)c2cc(-c3cn(C)c4ccccc34)on2)c1OC,enzyme activity,,> 100 µM
CN(C)c1ccc(/C=N/n2c(-c3cc([N+](=O)[O-])c[nH]3)n[nH]c2=S)c(O)c1,enzyme activity,Ellman,21.2 µM
C#CCN(C)CCCCCCOCc1ccc(CN(C)c2c3c(nc4ccc(C)cc24)CCCC3)cc1,enzyme activity,Ellman,45.8 µM
CSc1ccc(C=NNC(=O)c2cc(-c3cn(C)c4ccccc34)on2)cc1,enzyme activity,,> 100 µM
O=[N+]([O-])c1c[nH]c(-c2n[nH]c(=S)n2/N=C/c2cc(O)cc(F)c2)c1,enzyme activity,Ellman,8.8 µM
C#CCN(C)CCCCCCCOc1cccc(CN(C)c2c3c(nc4ccccc24)CCCC3)c1,enzyme activity,Ellman,1.14 µM
Cn1cc(-c2cc(C(=O)NN=Cc3ccccc3Cl)no2)c2ccccc21,enzyme activity,,> 100 µM
COC(=O)c1cc(N(C)C(=O)c2ccn3ncc(-c4ccc(C(=O)O)cc4)c3c2)ccc1Cl,cell-free assay,,> 30 µM
O=[N+]([O-])c1c[nH]c(-c2n[nH]c(=S)n2/N=C/c2ccc(Cl)c(Cl)c2)c1,enzyme activity,Ellman,14.2 µM
CCN(CC)c1ccc(C=NNC(=O)c2ccc(F)cc2)c(OS(=O)(=O)c2ccc(OC)cc2)c1,enzyme activity,Ellman,0.0837 µM
O=C(NCCN1CCCCC1)c1ccc(F)cc1,enzyme activity,Ellman,3.1 µM
C#CCN(C)CCCCCOCc1ccc(CN(C)c2c3c(nc4ccccc24)CCCC3)cc1,enzyme activity,Ellman,4.84 µM
COc1ccc(/C=N/n2c(-c3cc([N+](=O)[O-])c[nH]3)n[nH]c2=S)cc1,enzyme activity,Ellman,25.1 µM
COc1ccc(S(=O)(=O)Oc2ccccc2C=NNC(=O)c2ccc(F)cc2)cc1,enzyme activity,Ellman,0.107 µM
CNC(=O)c1ccc(-c2cnn3ccc(C(=O)N(C)c4ccc(Cl)c(C(=O)OC)c4)cc23)cc1,cell-free assay,,> 30 µM
O=[N+]([O-])c1c[nH]c(-c2n[nH]c(=S)n2/N=C/c2ccc(F)cc2O)c1,enzyme activity,Ellman,7.1 µM
C#CCN(C)CCCCCOc1cccc(CN(C)c2c3c(nc4ccccc24)CCCC3)c1,enzyme activity,Ellman,2.6 µM
O=C(NCCN1CCCCC1)c1ccc([N+](=O)[O-])cc1,enzyme activity,Ellman,2.4 µM
O=[N+]([O-])c1c[nH]c(-c2n[nH]c(=S)n2/N=C/c2c(O)cc(O)cc2O)c1,enzyme activity,Ellman,6.2 µM
COc1ccc(S(=O)(=O)Oc2cc(OC)ccc2C=NNC(=O)c2ccc(F)cc2)cc1,enzyme activity,Ellman,0.0919 µM
C#CCN(C)CCCCCOCc1ccc(CN(C)c2c3c(nc4ccc(C)cc24)CCCC3)cc1,enzyme activity,Ellman,13.4 µM
COc1ccc(S(=O)(=O)Oc2ccc(C=NNC(=O)c3ccc(F)cc3)cc2)cc1,enzyme activity,Ellman,0.0121 µM
O=C(NCCN1CCCCC1)c1ccccc1F,enzyme activity,Ellman,0.013 µM
Cn1cc(-c2cc(C(=O)NN=Cc3ccccc3)no2)c2ccccc21,enzyme activity,,> 100 µM
COc1ccc(C(=O)NCCN2CCCCC2)cc1,enzyme activity,Ellman,5.6 µM
C#CCN(C)CCCCCCOCc1ccc(CN(C)c2c3c(nc4ccccc24)CCCC3)cc1,enzyme activity,Ellman,1.57 µM
O=C(NCCN1CCCCC1)c1ccccc1[N+](=O)[O-],enzyme activity,Ellman,19 µM
O=[N+]([O-])c1c[nH]c(-c2n[nH]c(=S)n2/N=C/c2ccc(Cl)cc2[N+](=O)[O-])c1,enzyme activity,Ellman,15.1 µM
Cn1cc(-c2cc(C(=O)NN=Cc3cccc([N+](=O)[O-])c3)no2)c2ccccc21,enzyme activity,,45.6 µM
O=[N+]([O-])c1c[nH]c(-c2n[nH]c(=S)n2/N=C/c2ccc(F)c([N+](=O)[O-])c2)c1,enzyme activity,Ellman,15.5 µM
O=C(NCCN1CCCCC1)c1cccc(F)c1,enzyme activity,Ellman,1.6 µM
